# Compound activity: PubChem, The Scripps Research Institute Molecular Screening Center
# CHRM5 PAM = positive allosteric modulators of human muscarinic M5 receptor; AID 624038; activation, % at 3 µM; hit rate 0.3% among 360,000; CHO-K1 hM5, Fluo-8 calcium, ACh EC20 PAM; 0% = ACh EC20, 100% = ACh EC100;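 active = activation above the run cutoff, the mean activation of all test compounds plus 3 SD, cut at about 18% in these data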
# Target sequence (P08912 whole entry, looked up): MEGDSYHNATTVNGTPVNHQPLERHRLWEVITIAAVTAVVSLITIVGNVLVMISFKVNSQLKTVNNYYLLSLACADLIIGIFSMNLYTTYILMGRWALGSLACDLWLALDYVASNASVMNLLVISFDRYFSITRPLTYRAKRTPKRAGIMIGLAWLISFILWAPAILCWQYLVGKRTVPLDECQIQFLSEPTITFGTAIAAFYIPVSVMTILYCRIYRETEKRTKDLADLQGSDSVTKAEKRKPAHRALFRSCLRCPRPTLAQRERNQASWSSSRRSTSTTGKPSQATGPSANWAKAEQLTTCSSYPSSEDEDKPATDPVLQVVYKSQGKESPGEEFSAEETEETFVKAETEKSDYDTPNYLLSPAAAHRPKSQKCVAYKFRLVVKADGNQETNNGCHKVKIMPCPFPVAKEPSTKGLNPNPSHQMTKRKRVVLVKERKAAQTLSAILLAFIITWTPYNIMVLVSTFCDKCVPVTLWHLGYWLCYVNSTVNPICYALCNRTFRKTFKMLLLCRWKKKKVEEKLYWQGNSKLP
#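 System – CHO-K1 hM5 cells · Compound – 3 µM, single dose · Incubation – compound preincubation 140 s before EC20 acetylcholine addition · Technique – Fluo-8 calcium fluorescence · Measure – Max/basal fluorescence ratio as % of EC20–EC100 ACh window · Benchmarks – low control EC20 acetylcholine (0%), high control EC100 acetylcholine (100%) · Replication – singlicate, one well per test compound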
# CHRM5 agonist = CHRM5 agonism in calcium assay; P08912; CHO-K1 hM5 cells, Fluo-8 calcium fluorescence; 0% DMSO wells, 100% maximal acetylcholine response; activation, % at 3 µM; hit rate 0.19% among 360,000; AID 624037;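 active = activation above the run's mean over test compounds plus 3 SD, cut at about 23% in these data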;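 also: signal is peak over basal fluorescence ratio across the kinetic read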
# M5 antag = blocks acetylcholine activation of human M5 receptor; P08912; CHO-hM5 cells, Fluo-8 calcium fluorescence, ACh EC80; inhibition, % at 3 µM; hit rate 0.59% among 360,000; AID 624040;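 active = inhibition above a per-plate cutoff, the mean of that plate's test compounds plus 3 SD, cut at about 27% in these data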;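 also: 0% = acetylcholine EC80 with DMSO and 100% = DMSO without agonist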
# CHRM4 agonist = CHRM4 agonism in calcium assay; P08173; CHO-K1 hM4/Gqi5, Fluo-8 calcium fluorescence; vehicle 0%, full acetylcholine response 100%; activation, % at 3 µM; hit rate 0.14% among 360,000;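 active = activation above the run mean over all test wells plus 3 SD, cut at about 32% in these data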;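 also: peak over basal fluorescence ratio per well then scaled between controls; 0% = DMSO wells and 100% = acetylcholine at EC100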
# M4 antag = CHRM4 antagonism in calcium assay; P08173; CHO-hM4 cells, ACh EC80, Fluo-8 calcium fluorescence; inhibition, % at 3 µM; hit rate 0.73% among 360,000; AID 624125;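 active = inhibition above its plate's cutoff, the mean inhibition of sample wells plus 3 SD, cut at about 27% in these data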;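 also: 0% = acetylcholine EC80 with DMSO and 100% = DMSO without agonist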
# M4 PAM = potentiates acetylcholine response at human M4 receptor; P08173; CHO-K1 hM4/Gqi5, Fluo-8 calcium fluorescence, ACh EC20; 0% = ACh EC20, 100% = maximal ACh; hit rate 0.4% among 360,000; AID 624126; activation, % at 3 µM;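 active = activation above its plate's cutoff, the mean activation of sample wells plus 3 SD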
# * marks the source's active call; other numbers are inactive results. This is a sample that favours compounds with a hit; in the whole collection about 1.8% have one here.
SMILES,CHRM5 PAM,CHRM5 agonist,M5 antag,CHRM4 agonist,M4 antag,M4 PAM
CCOc1cc(N(CC)CC)ccc1/C=C(/C#N)c1nc2ccccc2[nH]1,-11,-1,-2,6,3,-6
COc1ccc2nc(C)cc(NCc3ccc(F)cc3)c2c1,-6,14,32*,32*,27*,-7
COc1ccc(NC(=O)N(C)C[C@H]2Oc3c(NC(=O)Nc4ccc(C(F)(F)F)cc4)cccc3C(=O)N([C@H](C)CO)C[C@@H]2C)cc1,-27,2,16,37*,29*,-6
Cc1ccccc1N1CCN(CCCN2C(=O)CC(=C(c3ccccc3)c3ccccc3)C2=O)CC1,-14,-9,-1,-3,38*,-17
O=C(NNC1=NCCCCC1)c1cccc([N+](=O)[O-])c1,19*,1,-9,1,-3,10
CCCCC(=O)N(C)c1c(CC)nc2c(OCCC)cccn12,3,-3,10,0,-7,0
CCc1cc(C(=O)N(CC)CC(=O)Nc2ccc(OC)cc2)sc1C,-7,3,4,1,-5,7
COc1ccc(OC(=O)c2ccc(OC)c(S(=O)(=O)N3CCOCC3)c2)cc1,-8,0,19,14,-7,-8
CCOc1cc(-c2nc3ccccc3s2)ccc1O,-13,-6,8,-1,31*,-25
O=S(=O)(Nc1cccnc1)c1ccc(Cl)cc1,-4,-1,2,2,-3,20*
CC(C)NC(=O)CCCc1ccccc1,7,4,-4,2,-1,29*
Fc1ccc(NC(=S)NC2CCN(Cc3ccccc3)CC2)cc1,-5,-2,-2,6,1,-9
CC(=O)OC[C@]12CC[C@H]3[C@@](C)(CC[C@H]4C(C)(C)CCC[C@]34C)[C@@H]1CC(C1=CC(=O)OC1O)O2 (stereo not given in full),-2,1,13,2,88*,-13
Cc1ccc(C(C)C)c(OCCCn2ccnc2C)c1,-18,-7,91*,3,73*,-17
CN(C)c1ccc(-c2csc(C(O)c3cccc(Cl)c3)n2)cc1 (stereo not given),-21,7,19,47*,17,-13
Nc1ccc(-c2nc3ccc(N)cc3[nH]2)cc1,-14,1,15,10,7,-8
CCCC(=O)Nc1ccc2c(c1)nc1n2CCOC1,5,3,-10,1,3,31*
COc1ccc(CNC(=O)COC(=O)[C@H](Cc2c[nH]c3ccccc23)NC(=O)c2cccs2)cc1,-14,0,11,12,31*,-23
Cc1cccc(NC(=O)c2ccc(F)c(S(=O)(=O)NCc3ccco3)c2)c1,19*,2,-16,1,-8,3
Cc1ccc(NS(=O)(=O)c2ccc(C(=O)OCC(=O)Nc3cc(C)on3)cc2)cc1,2,26*,4,19,7,-5
OC[C@@H]1CN(CCc2ccccc2)C[C@H](n2cnc3c(NCc4ccc(F)cc4)ncnc32)O1,4,1,-5,4,-6,9
CCC(=O)c1ccc(OCC(=O)Nc2cccc(S(=O)(=O)N3CCCCCC3)c2)cc1,-31,5,29*,26,25,-13
COc1ccc(CCC(C)N2CCC(CO)(Cc3ccccc3)CC2)cc1 (stereo not given),-5,-19,3,4,33*,-10
C=CCN(c1ccccc1OC)S(=O)(=O)c1cccc(C(=O)OCC(=O)c2c(N)n(C)c(=O)n(C)c2=O)c1,-34,-3,27*,15,14,-13
CNC(=O)c1cc(S(=O)(=O)N2CC(C)OC(C)C2)ccc1N1CCOCC1 (stereo not given),-7,-2,20,0,16,-2
SMILES,CHRM5 PAM,CHRM5 agonist,M5 antag,CHRM4 agonist,M4 antag,M4 PAM
O=C(Nc1nc2ccccc2s1)C1CCN(S(=O)(=O)c2cc([N+](=O)[O-])ccc2Cl)CC1,-30,-4,39*,17,33*,-34
CCC(C)(C)C(=O)Nc1ncc(S(=O)(=O)c2ccc([N+](=O)[O-])cc2)s1,-9,16,9,12,5,-5
COc1ccc(NC(=O)CSc2nnc(NC(=O)c3ccc(S(=O)(=O)N4CCOCC4)cc3)s2)cc1,23*,7,15,1,23,5
CCC1(c2ccc(F)cc2)NC(=O)N(CC(=O)Nc2ccccc2Cl)C1=O (stereo not given),-10,33*,-9,18,7,-4
Cc1cccc(-c2nc(CSc3nc4c(c(=O)[nH]3)CCC4)c(C)o2)c1,6,3,-2,-2,-22,20*
COc1ccccc1CNC(=O)[C@H](C)NC(=O)C1CCN(C(=O)[C@@H](N)CCSC)CC1,4,3,-4,1,0,5
CC(C)(C)NC(=O)C(c1ccccn1)N(C(=O)c1csnn1)C1CCCCC1 (stereo not given),9,0,-8,1,2,4
Cc1ccc2c(c1)N(C(=O)CCC(=O)N1CCN(c3ccccn3)CC1)CC(C)O2 (stereo not given),-5,0,4,3,3,-5
CCN(CC)C(=O)C1=C(C)N(Cc2ccc(OC)cc2)C(=O)C(CC(=O)NCc2cccc3ccccc23)C1 (stereo not given),0,-1,6,5,-3,-4
CS(=O)(=O)N(CC(=O)Nc1ccccc1C(=O)NCCc1ccccc1)c1ccc2c(c1)OCCO2,-9,4,-3,1,41*,-14
CCCN1C=CC(=CC=C(C#N)C#N)C=C1,-15,31*,23,25,17,-11
CCOc1ccc(S(=O)(=O)N2CCC(C(=O)N3CCOCC3)CC2)cc1C,-1,-2,12,2,-4,-3
Cc1cccc(NC(=O)COc2ccc(Br)cc2)n1,33*,-3,26,0,1,3
COc1ccc(-c2csc3nc(C)n(-n4cccc4)c(=O)c23)cc1,10,-3,-4,-3,-1,3
S=C(NCc1ccc(Cl)cc1)Nc1ccncc1,-15,6,41*,18,16,-9
Cc1noc(/C=C/N(C)C)c1S(=O)(=O)N1CCC(C(=O)NC(C)(C)C)CC1,2,0,4,1,5,8
O=C1CC(NS(=O)(=O)c2cccs2)CN1c1ccc(Cl)cc1 (stereo not given),-13,2,6,7,-8,-2
O=C1c2ccccc2C(Nc2ccc(F)c(Cl)c2)N1c1ccccn1 (stereo not given),-5,2,3,0,2,-1
C#CCOCCOCCOCCNc1nc(N2CCN(C(=O)C([C@@H](C)O)n3cc([C@@H](N)CCCCN)nn3)CC2)nc(N2CCN(C(=O)[C@H](CC(N)=O)n3cc(C(N)[C@@H](C)CC)nn3)CC2)n1 (stereo not given in full),-4,1,5,-1,35*,-12
Cc1nc2scc(C)n2c(=O)c1S(=O)(=O)Nc1ccc(OC(F)(F)F)cc1,-6,0,11,15,6,1
